The text below walks through data of ChEMBL document CHEMBL1138224, “Design, synthesis, and biological evaluation of peptidomimetic inhibitors of factor XIa as novel anticoagulants” (J Med Chem, 2006).

For assay [1], the target named is Coagulation factor XI (Homo sapiens, UniProt P03951). Nature of the assay: Inhibition of factor 11a.
Assay [2] has as its target Coagulation factor X (Homo sapiens, UniProt P00742). Nature of the assay: Inhibition of factor 10a.
The target in assay [3] is Prothrombin (Homo sapiens, UniProt P00734). Briefly: Inhibition of thrombin.
In assay [4] the test system is Plasma. Briefly: Anticoagulant activity in human plasma measured by activated […] time. It counts as functional. In outline: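 Activated partial thromboplastin time in human plasma. Plasma was incubated with compound for 2 min. aPTT reagent was added and incubated 3 min. Prewarmed 30 mM CaCl2 was added and clotting was read up to 300 s. The concentration doubling clotting time was taken from the dose-response curve.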

The subject of assay [5] is Plasma. Briefly: Anticoagulant activity in human plasma measured by prothrombin time. It is filed as functional. In outline: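 Human plasma with compound prewarmed 3 min at 37 °C, then prewarmed thromboplastin reagent containing calcium added; clotting read over 300 s. Concentration doubling clotting time (2× PT) derived from dose-response curve.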
Assay [6] is filed under the species Homo sapiens. Nature of the assay: Selectivity for factor 11a over factor 10a. In outline:
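Fold selectivity compared IC50s against factor XIa and factor Xa, both in Tris-HCl/NaCl/Tween 20 buffer at pH 7.4. FXIa: Glp-Pro-Arg-AMC, 50 nM enzyme, 50 µM substrate, 15-30 min at 30 °C. FXa: H-Pro-Phe-Arg-AMC at twice those concentrations, 60 min.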

In assay [7] the target is Trypsin (Homo sapiens, UniProt P07477+P07478+P35030). Briefly: Inhibition of trypsin. It is filed as protein assay. In outline: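 Trypsin activity was read with the fluorogenic substrate Glp-Pro-Arg-AMC. Conditions were 50 nM enzyme and 50 µM substrate in 100 mM Tris-HCl, 200 mM NaCl and 0.02% Tween 20 at pH 7.4. Ten-point dose-response endpoints were taken after 15-30 min at 30 °C. Released AMC was read at ex 355/em 460 nm, and IC50 came from a one-site nonlinear least-squares fit.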

The test system of assay [8] is Rattus norvegicus. Nature of the assay: Efficacy in rat venous thrombosis model assessed as reduction in thrombus weight at 0.25 mg/kg, iv. The arrangement: dose 0.25 mg/kg. It counts as functional, organism-based. In outline: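 Intravenous infusion at 0.0625 or 0.25 mg/kg in 0.1 M NaOAc pH 4.0 vehicle, started 5 min before induction; clot isolated and weighed 10 min postchallenge. n = 9; Tukey-Kramer test versus vehicle.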

The species entered for assay [9] is Homo sapiens. Briefly: Selectivity for factor 11a over thrombin. Summed up: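 IC50s against factor XIa and thrombin were compared as fold selectivity. Both enzymes used Glp-Pro-Arg-AMC, with 50 nM enzyme and 50 µM substrate in Tris-HCl/NaCl/0.02% Tween 20 at pH 7.4. Ten-point endpoint assays ran for 15-30 min at 30 °C with AMC fluorescence read at 355/460 nm. IC50 came from a one-site dose-response fit.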

pIC50: −log10 of the molar value. Active and inactive are the calls of the source. No cut-off for these calls is given here.

Chain of Coagulation factor XI (P03951 19-387 limits assumed): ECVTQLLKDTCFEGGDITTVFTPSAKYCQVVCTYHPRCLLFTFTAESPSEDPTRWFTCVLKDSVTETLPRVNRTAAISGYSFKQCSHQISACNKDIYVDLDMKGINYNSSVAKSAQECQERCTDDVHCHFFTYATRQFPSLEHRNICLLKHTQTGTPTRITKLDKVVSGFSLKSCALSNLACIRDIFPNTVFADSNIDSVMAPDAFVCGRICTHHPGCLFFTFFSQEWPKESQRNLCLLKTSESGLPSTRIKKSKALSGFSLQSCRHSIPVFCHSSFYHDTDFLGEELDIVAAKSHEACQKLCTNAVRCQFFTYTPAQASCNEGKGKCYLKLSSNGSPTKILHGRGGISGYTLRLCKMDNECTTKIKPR
Chain of Coagulation factor XI (P03951 388-625 limits assumed): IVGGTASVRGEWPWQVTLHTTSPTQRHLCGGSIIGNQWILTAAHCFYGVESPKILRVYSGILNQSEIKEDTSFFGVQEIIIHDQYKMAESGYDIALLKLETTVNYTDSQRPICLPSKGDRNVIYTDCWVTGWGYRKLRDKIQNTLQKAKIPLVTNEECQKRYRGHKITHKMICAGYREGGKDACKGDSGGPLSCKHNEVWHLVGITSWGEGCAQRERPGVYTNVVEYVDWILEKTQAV
Chain of Coagulation factor X (P00742 41-179 limits assumed): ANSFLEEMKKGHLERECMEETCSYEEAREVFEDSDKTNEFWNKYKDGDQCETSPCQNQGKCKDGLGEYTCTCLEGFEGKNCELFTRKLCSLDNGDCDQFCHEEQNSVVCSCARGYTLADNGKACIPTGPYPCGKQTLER
Chain of Coagulation factor X (P00742 235-488 limits assumed): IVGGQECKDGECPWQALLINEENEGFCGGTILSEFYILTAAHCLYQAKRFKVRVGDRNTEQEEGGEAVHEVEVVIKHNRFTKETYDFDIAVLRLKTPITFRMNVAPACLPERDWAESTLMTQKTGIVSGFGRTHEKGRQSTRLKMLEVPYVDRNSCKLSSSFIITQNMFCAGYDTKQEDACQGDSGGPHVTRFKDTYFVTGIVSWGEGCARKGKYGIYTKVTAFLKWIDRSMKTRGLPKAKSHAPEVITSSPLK

A word on the pIC50: it is the IC50 on a negative log10 scale, so that one unit is a factor of ten. A higher pIC50 goes with a low IC50. Turning to `CC(C)[C@H](NC(=O)[C@H](CCCNC(N)=O)NC(=O)N[C@H](C)c1ccc(Br)cc1)C(=O)N[C@@H](CCCNC(=N)N)C(=O)c1nccs1`, the pIC50 is 7.52 in [1], 5.72 in assay [2] and 5.96 in assay [3]. For the same compound, the 2aPTT in assay [4] amounted to 1.35 µM. In assay [5], this compound registered a 2PT of 48.6 µM.
With `CCC(C)[C@H](NC(=O)[C@H](CC(C)C)NC(=O)NCc1ccc(Cl)c(Cl)c1)C(=O)N[C@@H](CCCN=C(N)N)C(=O)c1nccs1` (stereo not given in full), the negative-log IC50 (pIC50) in assay [1] was 7.12; in assay [2], 4.07; in [3] it was 5.59.
Consider `CC(C)[C@H](NC(=O)[C@H](Cc1ccccc1)NNC(=O)Cc1ccco1)C(=O)N[C@@H](CCCNC(=N)N)C(=O)c1nccs1`, for which, in assay [1], the negative logarithm of the IC50 (pIC50) is 5.59.
Take `CC(C)C[C@H](NC(=O)NCc1ccc(Cl)c(Cl)c1)C(=O)N[C@H](C(=O)N[C@@H](CCCN=C(N)N)C(=O)c1nccs1)C(C)(C)C`: the pIC50 in assay [1] is 5.04; in assay [2], under 3.70; in [3], 4.92.
`CC(C)C[C@H](NC(=O)NCc1ccccc1)C(=O)N[C@H](C(=O)N[C@@H](CCCNC(=N)N)C(=O)c1nccs1)C(C)C`: the negative-log IC50 (pIC50) in assay [1] was 6.87; in [2] it was under 4.70; in assay [3], 5.55.
Turning to `CCOC(=O)C(Cc1ccccc1)NC(=O)NN[C@@H](Cc1ccccc1)C(=O)N[C@H](C(=O)N[C@@H](CCCNC(=N)N)C(=O)c1nccs1)C(C)C` (stereo not given in full), the results for the pIC50 in [1], in assay [2] and in assay [3] were 6.59, 4.84 and 5.68, respectively.
For `CC(C)[C@H](NC(=O)[C@H](Cc1c[nH]c2ccccc12)NC(=O)N[C@H](C)c1ccc(Br)cc1)C(=O)N[C@@H](CCCNC(=N)N)C(=O)c1nccs1`, in that order: 7.54, 5.68 and 6.15.
As for `CC(C)C[C@H](NC(=O)NCc1ccc(Cl)c(Cl)c1)C(=O)N[C@@H](Cc1ccc(O)cc1)C(=O)N[C@@H](CCCNC(=N)N)C(=O)c1nccs1`, the pIC50 in [1] was 6.70; in [2], 5.77; in [3] it was 6.00.
As to `CC(C)C[C@H](NC(=O)NCc1ccc(Cl)cc1Cl)C(=O)N[C@H](C(=O)N[C@@H](CCCN=C(N)N)C(=O)c1nccs1)C(C)C`, the pIC50 in assay [1] is 7.35; in [2], 4.89; in assay [3] it was 6.41.
For the compound `CC(C)[C@H](NC(=O)[C@H](CC(N)=O)NC(=O)N[C@H](C)c1ccc(Br)cc1)C(=O)N[C@@H](CCCNC(=N)N)C(=O)c1nccs1`, the pIC50 in [1] was 8.10; in [2], 5.80; in [3] it was 6.40. Moreover, the 2aPTT in assay [4] worked out at 0.56 µM. This compound returned a 2PT in [5] of 26.3 µM.
For `CC(C)C[C@H](NC(=O)NCc1ccc(Cl)c(Cl)c1)C(=O)N[C@@H](Cc1ccccc1)C(=O)N[C@@H](CCCN=C(N)N)C(=O)c1nccs1`, the negative logarithm of the IC50 (pIC50) is 6.15 in assay [1], 5.07 in assay [2] and 4.57 in assay [3].
Take `CC(C)[C@H](NC(=O)[C@H](Cc1cccnc1)NC(=O)N[C@H](C)c1ccc(Br)cc1)C(=O)N[C@@H](CCCNC(=N)N)C(=O)c1nccs1`: the negative-log IC50 (pIC50) was 7.92 in [1], 5.85 in [2] and 5.85 in [3]. Besides, in assay [6], the Selectivity ratio was determined as 200. In addition, the 2aPTT in assay [4] was 2.4 µM. Moreover, in [5], the 2PT was found to be 31 µM.
`CC(C)[C@H](NC(=O)[C@H](Cc1cccnc1)NC(=O)N[C@@H](C)c1ccc(F)cc1)C(=O)N[C@@H](CCCNC(=N)N)C(=O)c1nccs1`: the negative-log IC50 (pIC50) in [1] was 6.27; in [3], 6.22.
`CC(C)C[C@H](NC(=O)OCc1ccccc1)C(=O)N[C@H](C(=O)N[C@@H](CCCN=C(N)N)C(=O)c1nccs1)C(C)C` gave a pIC50 in assay [1] of 6.45.
With `CC(C)[C@H](NC(=O)[C@H](Cc1ccccc1)NNC(=O)Nc1ccccc1)C(=O)N[C@@H](CCCNC(=N)N)C(=O)c1nccs1`, the negative logarithm of the IC50 (pIC50) was 5.72 in assay [1], under 4.70 in [2] and 6.03 in [3].
The like results for `CC(C)C[C@H](NC(=O)NCc1ccc(F)cc1)C(=O)N[C@H](C(=O)N[C@@H](CCCNC(=N)N)C(=O)c1nccs1)C(C)C` were, in that order, 6.94, under 4.70 and 5.51.
As for `CC(C)[C@H](NC(=O)[C@H](CCCN=C(N)N)NC(=O)N[C@H](C)c1ccc(Br)cc1)C(=O)N[C@@H](CCCN=C(N)N)C(=O)c1nccs1`, the figures for the pIC50 in [1], in assay [2] and in assay [3] were 8.15, 6.60 and 6.36, respectively.
For `CC(C)[C@H](NC(=O)[C@@H](NC(=O)N[C@@H](C)c1ccc(Br)cc1)C1CCCCC1)C(=O)N[C@@H](CCCN=C(N)N)C(=O)c1nccs1`, in that order: 6.88, 4.83 and 5.25.
`CC(C)C[C@H](NC(=O)NCc1ccc(Cl)c(Cl)c1)C(=O)N[C@H](C(=O)N[C@@H](CCCN=C(N)N)C(=O)c1nccs1)C(C)C`: the negative-log IC50 (pIC50) in [1] was 7.20; in [2], under 4.70; in [3], 6.06.
On to `CC(C)[C@H](NC(=O)[C@H](Cc1ccccc1)NNC(=O)c1ccco1)C(=O)N[C@@H](CCCNC(=N)N)C(=O)c1nccs1`, for which the negative logarithm of the IC50 (pIC50) in assay [1] is 5.66.
`CC(C)[C@H](NC(=O)[C@@H](NC(=O)N[C@H](C)c1ccc(Br)cc1)C1CCCCC1)C(=O)N[C@@H](CCCNC(=N)N)C(=O)c1nccs1`: the values for the negative logarithm of the IC50 (pIC50) in [1], in assay [2] and in assay [3] were 8.00, 5.57 and 6.01, respectively. In [4], this compound showed a 2aPTT of 15.4 µM. In [5], this compound returned a 2PT of 178.6 µM.
Consider `CC(C)C[C@H](NC(=O)NCc1ccc(Cl)c(Cl)c1)C(=O)N[C@@H](C)C(=O)N[C@@H](CCCNC(=N)N)C(=O)c1nccs1`, for which the negative-log IC50 (pIC50) was 6.04 in [1], 4.66 in [2] and 5.00 in [3].
With `CC(=O)N[C@@H](CC(C)C)C(=O)N[C@H](C(=O)N[C@@H](CCCN=C(N)N)C(=O)c1nccs1)C(C)C`, the pIC50 in [2] and in assay [3] was under 3.70 in each case.
Consider `CC(C)[C@H](NC(=O)[C@H](Cc1ccccc1)NNC(=O)NCc1ccc(F)cc1)C(=O)N[C@@H](CCCNC(=N)N)C(=O)c1nccs1`, for which the results for the pIC50 in assay [1] and in [3] were 6.80 and 5.37, respectively.
For the compound `CCOC(=O)C(CC(C)C)NC(=O)NN[C@@H](Cc1ccccc1)C(=O)N[C@H](C(=O)N[C@@H](CCCNC(=N)N)C(=O)c1nccs1)C(C)C` (stereo not given in full), the figures for the pIC50 in assay [1], in assay [2] and in [3] were 6.39, 4.81 and 5.68, respectively.
As for `CC(C)[C@H](NC(=O)[C@H](Cc1ccccc1)NNS(=O)(=O)c1ccc(Cl)c(Cl)c1)C(=O)N[C@@H](CCCNC(=N)N)C(=O)c1nccs1`, in assay [1], the pIC50 was 5.64.
For `CC(C)[C@H](NC(=O)[C@H](Cc1cccnc1)NC(=O)N[C@H](C)c1ccc(F)cc1)C(=O)N[C@@H](CCCN=C(N)N)C(=O)c1nccs1`, the pIC50 in [1] is 7.55; in assay [3] it was 6.28.
Take `CC(C)[C@H](NC(=O)[C@H](Cc1ccccc1)NNC(=O)NCc1ccc(Cl)c(Cl)c1)C(=O)N[C@@H](CCCNC(=N)N)C(=O)c1nccs1`: the results for the negative-log IC50 (pIC50) in [1], in [2] and in [3] were 7.05, 4.85 and 5.17, respectively.
The term IC50 denotes the concentration that inhibits the measured activity by half. Read a high IC50 as weaker potency. Compound `CC(C)[C@H](NC(=O)[C@H](Cc1ccc(O)cc1)NC(=O)N[C@H](C)c1ccc(Br)cc1)C(=O)N[C@@H](CCCNC(=N)N)C(=O)c1nccs1` registered an IC50 in assay [7] of 12 nM. Moreover, the outcome in assay [8] was Active. Further, the Selectivity ratio in assay [9] turned out to be 340; in [6] it was 267. In assay [4], this compound returned a 2aPTT of 2.4 µM. In assay [5], this compound had a 2PT of 25 µM.
Regarding `CC(C)C[C@H](NC(=O)NC(C)c1ccc(Br)cc1)C(=O)N[C@H](C(=O)N[C@@H](CCCNC(=N)N)C(=O)c1nccs1)C(C)C` (stereo not given in full), the pIC50 in assay [1] was 8.00; in assay [2] it was 4.82; in assay [3] it was 5.85. For the same compound, the Selectivity ratio was 140 in assay [9] and 1500 in assay [6].
On to `CC(C)C[C@H](NC(=O)NCc1ccc(Cl)c(Cl)c1)C(=O)N[C@H](C(=O)N[C@@H](CCCNC(=N)N)C(=O)c1nccs1)C1CCCCC1`, for which the pIC50 in assay [1] is 6.47; in assay [2] it was under 3.70; in assay [3] it was 5.11.
